Activity calls are given as the source filed them. No cut-off for these calls is given here.
Legend:
[1] = molecular target: T1, 5'-nucleotidase (Mus musculus) (UniProt Q61503); test: Inhibition of CD73 in C57BL/6 mouse retina incubated for 1 hr by microscopic analysis; format: tissue-based
T1 sequence (whole entry): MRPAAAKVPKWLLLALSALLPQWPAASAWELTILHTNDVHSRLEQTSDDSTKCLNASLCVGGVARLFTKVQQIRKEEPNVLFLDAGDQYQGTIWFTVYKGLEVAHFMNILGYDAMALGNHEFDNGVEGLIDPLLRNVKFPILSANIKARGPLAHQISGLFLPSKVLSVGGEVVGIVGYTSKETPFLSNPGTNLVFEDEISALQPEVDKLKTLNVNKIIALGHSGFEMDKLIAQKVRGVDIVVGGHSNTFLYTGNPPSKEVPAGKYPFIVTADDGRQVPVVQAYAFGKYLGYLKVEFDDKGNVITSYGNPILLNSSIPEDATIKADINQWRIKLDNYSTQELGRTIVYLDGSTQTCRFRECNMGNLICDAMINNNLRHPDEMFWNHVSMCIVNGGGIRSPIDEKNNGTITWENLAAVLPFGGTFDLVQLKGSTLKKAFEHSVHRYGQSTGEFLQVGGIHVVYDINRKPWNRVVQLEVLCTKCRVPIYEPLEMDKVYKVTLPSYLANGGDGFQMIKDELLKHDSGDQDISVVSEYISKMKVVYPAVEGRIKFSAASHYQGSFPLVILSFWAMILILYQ
Procedure, shortened: (§1)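 Eyeballs enucleated from wild-type and CD73 knockout mice (targeted gene disruption). Free-floating vibratome-cut eye sections costained with rabbit anti-rat CD73 and chicken anti-vimentin antibodies. Then incubated with fluorochrome-conjugated second-stage antibodies together with fluorescein-labeled inhibitor. Nuclei counterstained with DAPI; read by immunofluorescence microscopy.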

[2] = molecular target: T2, 5'-nucleotidase (Homo sapiens, UniProt P21589); test: Inhibition of recombinant human C-terminal His-tagged CD73 (27 to 549 residues) expressed in Sf9 cells using [2,8-3H]-AMP as substrate incubated for 25 mins by scintillation counting method
Procedure, shortened: (§2)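 Radiometric CD73 assay using [3H]AMP substrate. Enzyme sources: human and rat recombinant soluble CD73 from Sf9 insect cells, or membrane preparations of MDA-MB-231 cells with native CD73. After incubation, unreacted [3H]AMP precipitated with lanthanum chloride and removed by filtration. [3H]adenosine in filtrate quantified by liquid scintillation counting. Full concentration-inhibition curves; Ki from IC50 via Cheng–Prusoff. Means ± SEM of 3 separate experiments.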

[3] = molecular target: T2, 5'-nucleotidase; test: Inhibition of CD73 in human MDA-MB-231 cells incubated for 30 mins by anti-CD73 antibody and alexa flour 633 staining based confocal microscopy analysis; format: cell-based
Procedure, shortened: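 MDA-MB-231 cells grown on cover slips were stained with rabbit anti-human CD73 antibody (h5NT-1L), then incubated with Alexa Fluor 633 goat anti-rabbit IgG secondary together with the fluorescein-labelled CD73 inhibitor. Nuclei were counterstained with DAPI. Cell-surface CD73 and probe binding were imaged by confocal microscopy.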

[4] = system: Retina; test: Effect on C57BL/6 mouse retina with CD73-/- deficient incubated for 1 hr by microscopic analysis; format: ADME, tissue-based; procedure, shortened: as §1
[5] = system: A549; test: Cytotoxicity against human A549 cells assessed as reduction in cell growth at 1000 nM incubated for 48 hrs by CCK8 assay; format: cell-based; conditions: a549, 48 h, 1 µM
[6] = system: MDA-MB-231; test: Cytotoxicity against human MDA-MB-231 cells assessed as reduction in cell growth at 10000 nM incubated for 24 hrs by FACS analysis; format: cell-based; conditions: mda-mb-231, 24 h, 10 µM
[7] = molecular target: T2, 5'-nucleotidase; test: Inhibition of CD73 in human MDA-MB-231 cells using [2,8-3H]-AMP as substrate incubated for 25 mins by scintillation counting method; format: cell-based; procedure, shortened: as §2
[8] = molecular target: T3, 5'-nucleotidase (Rattus norvegicus, UniProt P21588); test: Inhibition of recombinant rat CD73 expressed in Sf9 cells using [2,8-3H]-AMP as substrate incubated for 25 mins by scintillation counting method; procedure, shortened: as §2
T3 sequence (P21588 whole entry): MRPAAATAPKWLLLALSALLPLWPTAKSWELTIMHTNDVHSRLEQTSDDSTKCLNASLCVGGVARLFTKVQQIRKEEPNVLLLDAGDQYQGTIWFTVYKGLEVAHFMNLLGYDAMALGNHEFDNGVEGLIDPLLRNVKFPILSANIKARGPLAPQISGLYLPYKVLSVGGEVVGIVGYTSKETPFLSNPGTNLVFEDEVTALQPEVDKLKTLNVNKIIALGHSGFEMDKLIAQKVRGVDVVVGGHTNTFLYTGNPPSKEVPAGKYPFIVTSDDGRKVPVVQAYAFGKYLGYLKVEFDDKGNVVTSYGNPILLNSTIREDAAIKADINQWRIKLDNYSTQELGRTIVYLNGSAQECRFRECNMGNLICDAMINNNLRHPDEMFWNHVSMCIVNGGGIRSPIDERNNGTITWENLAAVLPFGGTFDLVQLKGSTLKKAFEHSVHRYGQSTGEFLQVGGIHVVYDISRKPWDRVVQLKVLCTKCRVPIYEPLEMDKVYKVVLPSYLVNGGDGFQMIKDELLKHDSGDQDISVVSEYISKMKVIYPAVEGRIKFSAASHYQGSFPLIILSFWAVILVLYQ

[9] = Selectivity index, ratio of Ki for rat C-terminal His-tagged CD73 expressed in Sf9 cells to Ki for recombinant human C-terminal His-tagged CD73 (27 to 549 residues) expressed in Sf9 cells
Procedure, shortened: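 Ki values were measured in a radiometric assay with [3H]AMP substrate against rat and human recombinant soluble CD73 expressed in Sf9 insect cells. Residual [3H]AMP was precipitated with lanthanum chloride and removed by filtration, and [3H]adenosine was quantified by liquid scintillation counting. Ki came from full-curve IC50 via Cheng–Prusoff, 3 separate experiments. The ratio is rat Ki over human Ki.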

[10] = molecular target: T4, Ectonucleoside triphosphate diphosphohydrolase 1 (Homo sapiens) (UniProt P49961); test: Inhibition of human NTPDase 1 expressed in […] cells using ATP as substrate at 50 uM incubated for 5 mins followed by substrate addition and measured after 30 mins by capillary electrophoresis method; format: cell-based
T4 sequence (whole entry): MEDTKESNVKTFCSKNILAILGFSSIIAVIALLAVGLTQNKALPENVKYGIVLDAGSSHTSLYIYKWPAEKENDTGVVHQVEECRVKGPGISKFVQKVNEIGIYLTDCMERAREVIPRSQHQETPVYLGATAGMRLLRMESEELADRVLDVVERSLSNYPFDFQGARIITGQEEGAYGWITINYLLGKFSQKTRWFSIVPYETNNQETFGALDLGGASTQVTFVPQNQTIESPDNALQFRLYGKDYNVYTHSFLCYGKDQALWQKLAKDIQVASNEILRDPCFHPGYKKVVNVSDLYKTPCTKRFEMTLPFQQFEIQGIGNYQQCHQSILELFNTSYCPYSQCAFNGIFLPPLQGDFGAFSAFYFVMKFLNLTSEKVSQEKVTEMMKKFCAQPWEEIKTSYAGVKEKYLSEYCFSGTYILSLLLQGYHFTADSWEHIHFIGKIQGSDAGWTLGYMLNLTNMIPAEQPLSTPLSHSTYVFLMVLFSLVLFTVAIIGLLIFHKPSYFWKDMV

[11] = molecular target: T5, Ectonucleoside triphosphate diphosphohydrolase 2 (Homo sapiens) (UniProt Q9Y5L3); test: Inhibition of human NTPDase 2 expressed in […] cells using ATP as substrate at 50 uM incubated for 5 mins followed by substrate addition and measured after 30 mins by capillary electrophoresis method; format: cell-based
T5 sequence (whole entry): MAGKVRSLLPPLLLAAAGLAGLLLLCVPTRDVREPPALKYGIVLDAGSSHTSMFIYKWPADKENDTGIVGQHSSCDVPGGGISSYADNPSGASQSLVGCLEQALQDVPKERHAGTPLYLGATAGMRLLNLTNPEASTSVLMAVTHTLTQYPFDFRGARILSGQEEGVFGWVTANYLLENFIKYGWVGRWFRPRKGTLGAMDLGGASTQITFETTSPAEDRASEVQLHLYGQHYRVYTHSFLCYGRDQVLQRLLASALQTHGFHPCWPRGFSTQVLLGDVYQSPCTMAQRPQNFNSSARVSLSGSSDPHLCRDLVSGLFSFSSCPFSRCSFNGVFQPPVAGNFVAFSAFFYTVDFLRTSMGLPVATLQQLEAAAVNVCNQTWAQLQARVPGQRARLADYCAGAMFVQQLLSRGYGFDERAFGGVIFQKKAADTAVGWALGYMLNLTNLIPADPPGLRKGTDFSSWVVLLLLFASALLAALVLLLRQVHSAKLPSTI

[12] = molecular target: T6, Ectonucleoside triphosphate diphosphohydrolase 3 (Homo sapiens) (UniProt O75355); test: Inhibition of human NTPDase 3 expressed in […] cells using ATP as substrate at 50 uM incubated for 5 mins followed by substrate addition and measured after 30 mins by capillary electrophoresis method; format: cell-based
T6 sequence (whole entry): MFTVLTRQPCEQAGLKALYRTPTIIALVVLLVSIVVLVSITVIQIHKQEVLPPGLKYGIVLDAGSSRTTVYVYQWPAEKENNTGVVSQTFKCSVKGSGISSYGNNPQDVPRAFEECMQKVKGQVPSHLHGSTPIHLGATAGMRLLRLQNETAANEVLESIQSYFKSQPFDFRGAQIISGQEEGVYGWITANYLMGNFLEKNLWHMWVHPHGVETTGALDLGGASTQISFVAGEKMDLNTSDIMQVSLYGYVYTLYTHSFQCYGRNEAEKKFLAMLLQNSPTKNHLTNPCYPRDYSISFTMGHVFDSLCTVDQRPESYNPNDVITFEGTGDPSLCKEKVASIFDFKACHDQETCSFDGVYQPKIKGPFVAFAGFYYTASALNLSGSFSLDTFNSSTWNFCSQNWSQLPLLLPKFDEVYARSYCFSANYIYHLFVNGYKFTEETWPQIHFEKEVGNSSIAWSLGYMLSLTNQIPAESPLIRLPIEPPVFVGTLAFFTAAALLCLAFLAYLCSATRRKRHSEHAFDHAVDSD

[13] = molecular target: T7, Ectonucleoside triphosphate diphosphohydrolase 8 (Homo sapiens) (UniProt Q5MY95); test: Inhibition of human NTPDase 8 expressed in […] cells using ATP as substrate at 50 uM incubated for 5 mins followed by substrate addition and measured after 30 mins by capillary electrophoresis method; format: cell-based
T7 sequence (whole entry): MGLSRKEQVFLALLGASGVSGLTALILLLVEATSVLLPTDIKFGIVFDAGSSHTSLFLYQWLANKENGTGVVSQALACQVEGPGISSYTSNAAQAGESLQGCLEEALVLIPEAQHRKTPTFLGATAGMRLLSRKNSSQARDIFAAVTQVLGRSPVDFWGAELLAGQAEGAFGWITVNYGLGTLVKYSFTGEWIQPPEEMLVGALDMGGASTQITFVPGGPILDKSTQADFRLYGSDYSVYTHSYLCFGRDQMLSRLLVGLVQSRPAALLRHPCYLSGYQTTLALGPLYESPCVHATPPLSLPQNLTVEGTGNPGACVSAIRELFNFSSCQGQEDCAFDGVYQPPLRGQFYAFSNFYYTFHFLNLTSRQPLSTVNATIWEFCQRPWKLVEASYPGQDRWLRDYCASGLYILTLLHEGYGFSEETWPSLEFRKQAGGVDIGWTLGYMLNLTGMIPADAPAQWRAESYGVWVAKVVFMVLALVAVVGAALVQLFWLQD

[14] = molecular target: P2Y purinoceptor 12 (Homo sapiens) (UniProt Q9H244); test: Effect on human P2Y12 expressed in […] cells assessed as beta arrestin recruitment at 10 uM by beta-arrestin assay; format: functional, cell-based; conditions: CHO-K1
[15] = Metabolic stability in human liver microsomes assessed as intrinsic clearance measured for 60 mins; format: ADME, Microsome; conditions: read-out: CLH
Procedure, shortened: (§3)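 Stability of the probe tested by incubation with human liver microsomes. Intrinsic clearance expressed per mg microsomal protein; half-life derived from the clearance.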

[16] = Metabolic stability in human liver microsomes assessed as half life measured for 60 mins; format: ADME, Microsome; procedure, shortened: as §3

T2 sequence (P21589 whole entry, the tested form may be a part): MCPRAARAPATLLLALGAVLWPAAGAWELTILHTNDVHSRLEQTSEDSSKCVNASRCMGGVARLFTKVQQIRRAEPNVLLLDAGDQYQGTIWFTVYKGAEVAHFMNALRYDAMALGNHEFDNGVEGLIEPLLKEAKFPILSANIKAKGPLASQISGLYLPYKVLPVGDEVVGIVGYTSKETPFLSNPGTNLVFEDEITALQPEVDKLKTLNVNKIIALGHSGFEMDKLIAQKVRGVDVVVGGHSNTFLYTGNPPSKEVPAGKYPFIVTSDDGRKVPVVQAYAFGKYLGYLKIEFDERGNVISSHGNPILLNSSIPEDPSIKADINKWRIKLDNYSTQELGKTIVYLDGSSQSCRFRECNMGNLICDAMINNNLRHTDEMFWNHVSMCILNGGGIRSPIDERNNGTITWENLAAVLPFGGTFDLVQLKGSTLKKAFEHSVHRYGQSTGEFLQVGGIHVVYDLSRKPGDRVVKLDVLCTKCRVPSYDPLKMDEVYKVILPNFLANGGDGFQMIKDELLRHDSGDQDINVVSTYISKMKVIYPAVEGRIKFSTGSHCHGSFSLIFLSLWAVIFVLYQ
P2Y purinoceptor 12 (Homo sapiens), sequence (Q9H244 whole entry): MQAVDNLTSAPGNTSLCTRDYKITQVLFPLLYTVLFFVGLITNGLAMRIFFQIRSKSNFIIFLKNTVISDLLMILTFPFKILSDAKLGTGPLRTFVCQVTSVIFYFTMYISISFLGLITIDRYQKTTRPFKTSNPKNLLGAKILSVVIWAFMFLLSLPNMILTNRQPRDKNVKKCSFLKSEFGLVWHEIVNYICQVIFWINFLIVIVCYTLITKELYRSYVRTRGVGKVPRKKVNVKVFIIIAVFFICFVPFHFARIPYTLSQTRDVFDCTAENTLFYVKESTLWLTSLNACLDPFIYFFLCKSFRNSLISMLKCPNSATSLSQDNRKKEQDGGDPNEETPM

Structure (SMILES) | inhibition [1] | Ki [2] [nM] | inhibition [3] | Activity [4] | Activity [5] | Activity [6] | Ki [7] [nM] | Ki [8] [nM] | Ratio Ki [9] | inhibition [10] | inhibition [11] | inhibition [12] | inhibition [13] | Activity [14] | microsomal CLint [15] [µL/min/mg] | half-life [16] [h]
O=C(NCCOCCOCCNC(=O)c1ccc2c(c1)C1(OC2=O)c2ccc(O)cc2Oc2cc(O)ccc21)c1ccc(CNc2ncnc3c2ncn3[C@@H]2O[C@H](COP(=O)(O)CP(=O)(O)O)[C@@H](O)[C@H]2O)cc1 | Active | 12.6 | Active | Non-Toxic | Non-Toxic | Non-Toxic | – | – | – | – | – | – | – | – | – | –
O=C(NCCCCCCNC(=O)c1ccc2c(c1)C1(OC2=O)c2ccc(O)cc2Oc2cc(O)ccc21)c1ccc(CNc2ncnc3c2ncn3[C@@H]2O[C@H](COP(=O)(O)CP(=O)(O)O)[C@@H](O)[C@H]2O)cc1 | Active | 2.98 | Active | Non-Toxic | Non-Toxic | Non-Toxic | 4.59 | 26 | 8 | inactive | inactive | inactive | inactive | inactive | 12 | 1.93

Source: ChEMBL document CHEMBL4725476, “Fluorescent Probes for Ecto-5'-nucleotidase (CD73)” (ACS Med Chem Lett, 2020)
